Results from ChEMBL document CHEMBL1649151, “Urinary bactericidal activity of Doripenem versus that of levofloxacin in patients with complicated urinary tract infections or pyelonephritis” (Antimicrob Agents Chemother, 2009).
In brackets after ≈: the same amount, converted by molar mass.

Assays:
Escherichia coli [1] = test: Antimicrobial activity against Escherichia coli 1655646 A-Y isolated from patient with pyelonephritis assessed as >3-log reduction in urinary bacterial titer after 20 hrs; format: functional, Urine
Procedure, shortened: (§1)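 Urine was collected before dosing and on day 3 of i.v. therapy (steady state), in 4-h intervals from infusion start (0–4 to 20–24 h), stored at −80°C and sterile filtered. It was serially diluted twofold (1:0 to 1:131,072) in the patient's drug-free pre-dose urine. Microdilution used an inoculum of 1.0 x 10^6–9.5 x 10^6 CFU/ml, incubated 18 h at 37°C, then subcultured 24 h on blood agar. The endpoint was >99.9% kill, reported as reciprocal titer.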

Serratia marcescens [2] = test: Antimicrobial activity against Serratia marcescens 2297260 B-U isolated from patient with pyelonephritis assessed as >3-log reduction in urinary bacterial titer after 20 hrs; format: functional, Urine
[3] = system: Staphylococcus epidermidis; test: Antimicrobial activity against Staphylococcus epidermidis 2297262-9 B-V isolated from patient with pyelonephritis by Etest; format: functional
Pseudomonas aeruginosa [4] = test: Antimicrobial activity against Pseudomonas aeruginosa 2062713 B-Q isolated from patient with pyelonephritis assessed as >3-log reduction in urinary bacterial titer after 8 hrs; format: functional, Urine
[5] = system: Staphylococcus epidermidis; test: Antimicrobial activity against Staphylococcus epidermidis 2297262-9 B-V isolated from patient with pyelonephritis assessed as >3-log reduction in urinary bacterial titer after 20 hrs; format: functional, Urine
Pseudomonas aeruginosa [6] = test: Antimicrobial activity against Pseudomonas aeruginosa 1821383 B-E isolated from patient with pyelonephritis assessed as >3-log reduction in urinary bacterial titer after 16 hrs; format: functional, Urine
[7] = system: Staphylococcus epidermidis; test: Antimicrobial activity against Staphylococcus epidermidis 1949822 B-J isolated from patient with pyelonephritis assessed as >3-log reduction in urinary bacterial titer after 24 hrs; format: functional, Urine
Enterococcus faecalis [8] = test: Antimicrobial activity against Enterococcus faecalis 2297262-10 B-V isolated from patient with pyelonephritis assessed as >3-log reduction in urinary bacterial titer after 20 hrs; format: functional, Urine; procedure, shortened: as §1
Serratia marcescens [9] = test: Antimicrobial activity against Serratia marcescens 2297260 B-U isolated from patient with pyelonephritis assessed as >3-log reduction in urinary bacterial titer after 24 hrs; format: functional, Urine
Enterococcus faecalis [10] = test: Antimicrobial activity against Enterococcus faecalis 2215767-10 B-S isolated from patient with pyelonephritis assessed as >3-log reduction in urinary bacterial titer after 4 hrs; format: functional, Urine; procedure, shortened: as §1
[11] = system: Staphylococcus epidermidis; test: Antimicrobial activity against Staphylococcus epidermidis 2297262-9 B-V isolated from patient with pyelonephritis assessed as >3-log reduction in urinary bacterial titer after 24 hrs; format: functional, Urine
Pseudomonas aeruginosa [12] = test: Antimicrobial activity against Pseudomonas aeruginosa 2062713 B-Q isolated from patient with pyelonephritis assessed as >3-log reduction in urinary bacterial titer after 12 hrs; format: functional, Urine
Pseudomonas aeruginosa [13] = test: Antimicrobial activity against Pseudomonas aeruginosa 2062713 B-Q isolated from patient with pyelonephritis assessed as >3-log reduction in urinary bacterial titer after 24 hrs; format: functional, Urine
Staphylococcus aureus = test: Antimicrobial activity against Staphylococcus aureus 1889640 A-Z isolated from patient with pyelonephritis assessed as >3-log reduction in urinary bacterial titer after 8 hrs; format: functional, Urine
Pseudomonas aeruginosa [14] = test: Antimicrobial activity against Pseudomonas aeruginosa 1821383 B-E isolated from patient with pyelonephritis assessed as >3-log reduction in urinary bacterial titer after 24 hrs; format: functional, Urine
[15] = system: Staphylococcus epidermidis; test: Antimicrobial activity against Staphylococcus epidermidis 2297262-9 B-V isolated from patient with pyelonephritis assessed as >3-log reduction in urinary bacterial titer after 8 hrs; format: functional, Urine
Escherichia coli [16] = test: Antimicrobial activity against Escherichia coli 1821386 B-D isolated from patient with pyelonephritis assessed as >3-log reduction in urinary bacterial titer after 12 hrs; format: functional, Urine
Procedure, shortened: (§2)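 Urine was collected on day 3 of i.v. therapy (steady state) over 4-h intervals from infusion start (0–4 to 20–24 h), stored at –80°C and sterile filtered. It was serially diluted twofold (1:0 up to 1:131,072) in the patient's own pre-dose drug-free urine. Microdilution used a final inoculum of 1.0 x 10^6 to 9.5 x 10^6 CFU/ml, incubated 18 h at 37°C in air. 10 µl was subcultured onto 5% blood Columbia agar for 24 h at 37°C. The bactericidal endpoint was >99.9% (>3-log) kill, reported as a reciprocal titer.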

[17] = system: Staphylococcus epidermidis; test: Antimicrobial activity against Staphylococcus epidermidis 2297262-9 B-V isolated from patient with pyelonephritis assessed as >3-log reduction in urinary bacterial titer after 12 hrs; format: functional, Urine
Escherichia coli [18] = test: Antimicrobial activity against Escherichia coli 1780063 B-A isolated from patient with pyelonephritis assessed as >3-log reduction in urinary bacterial titer after 4 hrs; format: functional, Urine; procedure, shortened: as §1
[19] = system: Staphylococcus haemolyticus; test: Antimicrobial activity against Staphylococcus haemolyticus 1949819 B-M isolated from patient with pyelonephritis assessed as >3-log reduction in urinary bacterial titer after 4 hrs; format: functional, Urine
Escherichia coli [20] = test: Antimicrobial activity against Escherichia coli 2062717 B-P isolated from patient with pyelonephritis assessed as >3-log reduction in urinary bacterial titer after 16 hrs; format: functional, Urine
Procedure, shortened: (§3)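 Patient urine was collected on day 3 of i.v. therapy (steady state) over 4-h intervals after infusion start, stored at –80°C, and sterile filtered. It was twofold serially diluted (1:0 to 1:131,072) in the patient's own pre-dose drug-free urine, inoculated to 1.0 x 10^6–9.5 x 10^6 CFU/ml, and incubated for 18 h at 37°C. Subcultures were grown on blood agar for 24 h. The UBT is the reciprocal of the highest dilution giving >99.9% kill.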

Escherichia coli [21] = test: Antimicrobial activity against Escherichia coli 1949825 B-K isolated from patient with pyelonephritis assessed as >3-log reduction in urinary bacterial titer after 12 hrs; format: functional, Urine; procedure, shortened: as §3
Escherichia coli [22] = test: Antimicrobial activity against Escherichia coli 1889645 B-I isolated from patient with pyelonephritis assessed as >3-log reduction in urinary bacterial titer after 20 hrs; format: functional, Urine; procedure, shortened: as §2
Escherichia coli [23] = test: Antimicrobial activity against Escherichia coli 1889645 B-I isolated from patient with pyelonephritis assessed as >3-log reduction in urinary bacterial titer after 24 hrs; format: functional, Urine; procedure, shortened: as §2
Escherichia coli [24] = test: Antimicrobial activity against Escherichia coli 1889646 B-F isolated from patient with pyelonephritis assessed as >3-log reduction in urinary bacterial titer after 12 hrs; format: functional, Urine; procedure, shortened: as §2
Enterococcus faecalis [25] = test: Antimicrobial activity against Enterococcus faecalis 2215770 B-T isolated from patient with pyelonephritis assessed as >3-log reduction in urinary bacterial titer after 24 hrs; format: functional, Urine; procedure, shortened: as §1
Escherichia coli [26] = test: Antimicrobial activity against Escherichia coli 1949826 B-L isolated from patient with pyelonephritis assessed as >3-log reduction in urinary bacterial titer after 4 hrs; format: functional, Urine; procedure, shortened: as §3
Escherichia coli [27] = test: Antimicrobial activity against Escherichia coli 2297257 B-W isolated from patient with pyelonephritis assessed as >3-log reduction in urinary bacterial titer after 8 hrs; format: functional, Urine
Escherichia coli [28] = test: Antimicrobial activity against Escherichia coli 2297257 B-W isolated from patient with pyelonephritis assessed as >3-log reduction in urinary bacterial titer after 16 hrs; format: functional, Urine
Escherichia coli [29] = test: Antimicrobial activity against Escherichia coli 1949825 B-K isolated from patient with pyelonephritis by Etest; format: functional
Enterococcus faecalis [30] = test: Antimicrobial activity against Enterococcus faecalis 2215770 B-T isolated from patient with pyelonephritis assessed as >3-log reduction in urinary bacterial titer after 4 hrs; format: functional, Urine; procedure, shortened: as §1
Escherichia coli [31] = test: Antimicrobial activity against Escherichia coli 2297257 B-W isolated from patient with pyelonephritis assessed as >3-log reduction in urinary bacterial titer after 20 hrs; format: functional, Urine
[32] = system: Staphylococcus haemolyticus; test: Antimicrobial activity against Staphylococcus haemolyticus 1949819 B-M isolated from patient with pyelonephritis assessed as >3-log reduction in urinary bacterial titer after 24 hrs; format: functional, Urine

SMILES: C[C@H]1COc2c(N3CCN(C)CC3)c(F)cc3c(=O)c(C(=O)O)cn1c23.C[C@H]1COc2c(N3CCN(C)CC3)c(F)cc3c(=O)c(C(=O)O)cn1c23.O [LEVOFLOXACIN]
- urinary bactericidal titer (Escherichia coli [1]): 1024 reciprocal titer
- urinary bactericidal titer (Serratia marcescens [2]): 32 reciprocal titer
- MIC [3]: > 32 mg/L
- urinary bactericidal titer (Pseudomonas aeruginosa [4]): 4 reciprocal titer
- urinary bactericidal titer [5]: 2 reciprocal titer
- urinary bactericidal titer (Pseudomonas aeruginosa [6]): 128 reciprocal titer
- urinary bactericidal titer [7]: 1 reciprocal titer
- Time (Enterococcus faecalis [8]): 0 h
- urinary bactericidal titer (Serratia marcescens [9]): 32 reciprocal titer
- Time (Enterococcus faecalis [10]): 0 h
- urinary bactericidal titer [11]: 2 reciprocal titer
- urinary bactericidal titer (Pseudomonas aeruginosa [12]): 4 reciprocal titer
- urinary bactericidal titer (Pseudomonas aeruginosa [13]): 2 reciprocal titer
- urinary bactericidal titer (Staphylococcus aureus): 128 reciprocal titer
- urinary bactericidal titer (Pseudomonas aeruginosa [14]): 16 reciprocal titer
- urinary bactericidal titer [15]: 1 reciprocal titer
- urinary bactericidal titer (Escherichia coli [16]): 2048 reciprocal titer
- urinary bactericidal titer [17]: 4 reciprocal titer

SMILES: C[C@@H](O)[C@H]1C(=O)N2C(C(=O)O)=C(S[C@@H]3CN[C@H](CNS(N)(=O)=O)C3)[C@H](C)[C@H]12 [DORIPENEM]
- urinary bactericidal titer (Escherichia coli [18]): 4096 reciprocal titer
- urinary bactericidal titer [19]: 512 reciprocal titer
- urinary bactericidal titer (Escherichia coli [20]): 512 reciprocal titer
- urinary bactericidal titer (Escherichia coli [21]): 8192 reciprocal titer
- urinary bactericidal titer (Escherichia coli [22]): 65500 reciprocal titer
- urinary bactericidal titer (Escherichia coli [23]): 4096 reciprocal titer
- urinary bactericidal titer (Escherichia coli [24]): 32800 reciprocal titer
- urinary bactericidal titer (Enterococcus faecalis [25]): 512 reciprocal titer
- urinary bactericidal titer (Escherichia coli [26]): 128 reciprocal titer
- urinary bactericidal titer (Escherichia coli [27]): 2048 reciprocal titer
- urinary bactericidal titer (Escherichia coli [28]): 4096 reciprocal titer
- MIC (Escherichia coli [29]): 0.03 mg/L (≈ 0.0713 µM)
- urinary bactericidal titer (Enterococcus faecalis [30]): 2048 reciprocal titer
- urinary bactericidal titer (Escherichia coli [31]): 32800 titer
- urinary bactericidal titer [32]: 128 reciprocal titer
